# The campaign covered roughly 340,000 compounds. About 1,100 (0.32%) were called active.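 How the source made its calls: active means inhibition above a set limit, near 3 SD of compounds lacking own fluorescence (cut at about 54% in these data); inactive means the rest.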 Only a selection was taken, and actives are over-represented in it overall.
# Tested on: beta-arrestin 1 C-terminal peptide binding to AP2 beta2-adaptin appendage (human)
# Test: inhibitors of beta-arrestin/AP2 binding, primary screen, biochemical, GPCR trafficking, flow cytometry (AID 504490);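 further: plate controls were DMSO wells for no effect and 5 µM unlabelled arrestin peptide for full effect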
# Conditions: FITC-arrestin peptide / GST-AP2 beads, at 10 µM, hits give high values, AP2 beta2 appendage carries R879A mutation
# Procedure, shortened: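 Material – AP2 appendage R879A on GSH beads · Buffer or medium – PBS with 0.05% Tween 20 and 0.1% BSA · Probe or stimulus – fluorescein-tagged arrestin peptide at 50 nM final · Incubation – compound with beads 12 min RT, then probe 1 h RT · Detection – high-throughput flow cytometry of beads, ex 488, em 535 nm · Evaluation – percent response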
row,SMILES,inhibition
1,COC(=O)CN1C(=O)[C@H]2[C@@H](/C=C/c3ccccc3)N3C(=O)CN(Cc4ccccc4)C(=O)[C@@]3(Cc3ccccc3)[C@H]2C1=O,-5.14% (inactive)
2,COc1ccccc1CNC(=O)c1cc(=O)c2ccccc2o1,2.61% (inactive)
3,C=CCO/N=C(\C)c1c(O)c(C)c(-c2ccccc2)n(-c2ccccc2)c1=O,32.4% (inactive)
4,Cc1cc(C)c(-c2c(O)c3ccccc3n(C)c2=O)c(C)c1,3.35% (inactive)
5,COc1ccc(S(=O)(=O)Nc2cccc3c2O[C@H](CN(C)S(=O)(=O)c2ccc(OC)cc2)[C@@H](C)CN([C@H](C)CO)C3=O)cc1,-15.4% (inactive)
6,Cc1cccn2c(=O)c(/C=C(\C#N)S(=O)(=O)c3ccc(Cl)cc3)c(N3CCC(C(N)=O)CC3)nc12,3.53% (inactive)
7,CC(=O)N(C1=C(Cl)C(=O)c2ccccc2C1=O)c1ccc(C(=O)O)cc1,64.7% (active)
8,CCCCNC(=O)C1CCCN(S(=O)(=O)c2ccc(S(=O)(=O)NCC(C)C)cc2)C1 (stereo not given),4.41% (inactive)
9,CCn1c(C)nc2cc(C(=O)NNS(=O)(=O)c3ccc(C)cc3C)ccc21,-9.91% (inactive)
10,Cc1ccc(NS(=O)(=O)c2cn(C)c(=O)n(C)c2=O)c(C)c1,-3.22% (inactive)
11,Cc1cccn2c(=O)c(/C=C(\C#N)C(N)=O)c(N3CCCCCC3)nc12,-21.3% (inactive)
12,COc1ccc(-n2ncc3c2CC(C)(C)CC3NC(=O)CCc2c(C)noc2C)cc1 (stereo not given),5.75% (inactive)
13,Cc1ccccc1Cn1c2ccccc2c2cnn(CC(=O)NCc3ccco3)c(=O)c21,-0.8% (inactive)
14,Cc1ccc(NC(=S)Nc2ccc(F)cc2)cc1,2.86% (inactive)
15,c1ccc(Cc2ccc(OCCn3ccnc3)cc2)cc1,-5.61% (inactive)
16,C=CCn1c(C(C)NC(=O)CC)nc2ccccc21 (stereo not given),-3.06% (inactive)
17,CC(=O)c1c(C)[nH]c(C(=O)COC(=O)CCOc2ccc(C)cc2)c1C,5.24% (inactive)
18,c1ccc(CC2CCN(c3nc4ccccc4n4cnnc34)CC2)cc1,-7.81% (inactive)
19,Cc1c(C2=CCN(S(=O)(=O)c3ccc(Cl)cc3)CC2)c2ccccc2n1C,6.61% (inactive)
20,COc1ccc(C(C)(C)C)cc1NC(=O)CCN1C(=O)C2CCCCC2C1=O (stereo not given),4.94% (inactive)

row,SMILES,inhibition
1,CN(C(=O)COC(=O)c1cc(=O)[nH]c2ccccc12)C1CCCCC1,54.7% (active)
2,NC(=O)C1CCN(C(=O)CC2C(=O)NCCN2Cc2cccc(Oc3ccccc3)c2)CC1 (stereo not given),68.5% (active)
3,Cn1c(SCc2nc3ccccc3s2)nnc1-c1ccc2c(c1)OCO2,-3.99% (inactive)
4,Cn1cnnc1Sc1ccc(CN2CCN(C3CCCC3)C(CCO)C2)o1 (stereo not given),-10.1% (inactive)
5,Cn1ccsc1=NC(=O)c1cc(S(=O)(=O)N2CCOCC2)ccc1Cl,-5.18% (inactive)
6,CC(CN1CCCCC1)OC(=O)c1ccccc1Cl (stereo not given),84.6% (active)
7,CCOc1ccccc1-c1cc(C(=O)N/N=C(\C)c2cccnc2)c2ccccc2n1,-0.49% (inactive)
8,COc1ccc(/C=C2\SC(=S)N(CCC(=O)Nc3ccccn3)C2=O)cc1OC,73.7% (active)
9,O=C(NCc1ccco1)c1ccc(CS(=O)(=O)Cc2ccc(F)cc2)o1,97% (active)
10,C=C1c2cccc(OC)c2O[C@H](C(=O)OCC)[C@@H]1CCCCCC,-3.22% (inactive)
11,CCOc1ccccc1Nc1ccc(C(=O)O)cc1[N+](=O)[O-],35.8% (inactive)
12,C/C(=N\Nc1ccc([N+](=O)[O-])cc1)c1ccc(-n2nncc2C(C)(C)C)cc1,93.7% (active)
13,COC(=O)C1=C(C)N(C)C(C)=C(C(=O)OC)C1c1cccc(Br)c1,-3.12% (inactive)
14,Cc1ccc2nsnc2c1S(=O)(=O)N1CCCC1C(=O)O (stereo not given),19.9% (inactive)
15,CN(C(=O)c1cccc([N+](=O)[O-])c1)c1ccccc1C(=O)NCc1ccccc1,-22.1% (inactive)
16,COc1ccc(-c2[nH]ncc2CN(C)Cc2c(C)n[nH]c2C)c(OC)c1,6.55% (inactive)
17,Cc1c(C(=O)NNC(=O)c2ccncc2)oc2ccccc12,-2.61% (inactive)
18,CCN1C[C@@H]2[C@@H]3C(=O)N(Cc4ccccc4)C(=O)[C@@H]3[C@](Cc3ccccc3)(C(=O)OC)N2C1=NC1CCCCC1,4.73% (inactive)
19,O=C(NCCc1ccc(Cl)cc1)C1CC(=O)N(C2CCCCC2)C1 (stereo not given),6.36% (inactive)
20,Cc1cc(/C=C2/SC(=O)N(CC(=O)N3CCCC3)C2=O)c(C)n1C,-9.22% (inactive)

row,SMILES,inhibition
1,COC(=O)C1=C(C(=O)OC)C2(OC1c1ccc(Br)cc1)C(=O)c1ccccc1C2=O (stereo not given),7.98% (inactive)
2,COCC(C)OC(=O)c1c(N)n(CCCN2CCOCC2)c2nc3ccccc3nc12 (stereo not given),-8.22% (inactive)
3,O=C(CC12CC3CC(CC(C3)C1)C2)NCc1ccco1,5.06% (inactive)
4,CCOc1ccc(C(C)=O)cc1COC(=O)CN1C(=O)NC2(CCCC2)C1=O,3.04% (inactive)
5,CC(NCCc1ccc(S(N)(=O)=O)cc1)C(=O)NCc1ccccc1 (stereo not given),57.4% (active)
6,CCOC(=O)N1CCN(C(=O)CNC(=O)Cc2ccc(Cl)cc2)CC1,87.5% (active)
7,CCN(CC)Cc1c(C(=O)N/N=C/c2cccc(OCc3ccc(F)cc3)c2)nnn1-c1nonc1N,-0.16% (inactive)
8,COc1ccc(C(=O)Nc2ccc(-n3nncc3C(C)(C)C)cc2)cc1,-18.4% (inactive)
9,Cc1ccc(C)c(NC(=S)NNC(=S)Nc2ccc(C(C)C)cc2)c1,60.6% (active)
10,O=C(CN1C(=O)COc2ccc(Cl)cc21)Nc1ccc(N2CCOCC2)cc1,3.15% (inactive)
11,Cc1ccc(S(=O)(=O)N2CCCCC2)cc1NC(=O)CCNC(=O)c1ccccc1,2.03% (inactive)
12,COc1ccc([C@H]2CC(=O)C=C(c3ccc(C)cc3)C2)cc1,18.7% (inactive)
13,Cc1cc(C(=O)OCC(=O)c2c(N)n(C)c(=O)n(C)c2=O)c(C)o1,104% (active)
14,COc1cc(C2/C(=C(\O)c3ccc4c(c3)CC(C)O4)C(=O)C(=O)N2c2nnc(C)s2)cc(OC)c1OC (stereo not given),18.6% (inactive)
15,COc1cc(/C=C/C(=O)OCC(=O)c2ccccc2)cc(OC)c1OC,10% (inactive)
16,CC(Oc1ccccc1)C(=O)NN1Cc2ccccc2C1=N (stereo not given),59.1% (active)
17,CC1CN(C(=O)c2ccccc2NS(=O)(=O)c2cccc([N+](=O)[O-])c2)CC(C)O1 (stereo not given),2.09% (inactive)
18,O=C(Nc1nc(-c2ccco2)c(-c2ccco2)s1)c1ccco1,8.21% (inactive)
19,O=S(=O)(/N=C(/Nc1ccccn1)c1ccccc1)c1ccc(Cl)cc1,2.67% (inactive)
20,COc1ccc(NC(=O)c2sc(N3CCOCC3)nc2-c2ccccc2)c(OC)c1,18.7% (inactive)

# Source: PubChem BioAssay AID504490 (NMMLSC, 2011)
